In ChEMBL document CHEMBL1148127, “Antimicrobial activities of a new schizozygane indoline alkaloid from Schizozygia coffaeoides and the revised structure of isoschizogaline” (2002):
In brackets after ≈: the same amount, converted by molar mass.

Assays:
Assay type in all cases: functional
[1] = system: Trichophyton interdigitale; test: Antimicrobial activity against Trichophyton interdigitale EQ 4115 after 10 days by microdilution technique; conditions: 240 h
Summary of the method: (§1)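 Dermatophytes were grown on Sabouraud's dextrose agar at 26 °C for 10 days. Fresh inocula were standardized to 10^4 CFU per 100 µL for broth microdilution against compound in DMSO (initial 500 µg/mL). Plates were kept at 26 °C for 10 days and inspected visually every day, and the MIC was recorded. Controls were ketoconazole and DMSO alone.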

[2] = system: Trichophyton tonsurans; test: Antimicrobial activity against Trichophyton tonsurans EQ 4329 after 10 days by microdilution technique; conditions: 240 h; summary of the method: as §1
[3] = system: Trichophyton mentagrophytes; test: Antimicrobial activity against Trichophyton mentagrophytes NCPF 224 after 10 days by microdilution technique; conditions: 240 h; summary of the method: as §1
[4] = system: Pseudomonas aeruginosa; test: Antimicrobial activity against Pseudomonas aeruginosa NCIMB 10421 after 24 hrs by microdilution technique
Summary of the method: (§2)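 Bacteria were grown on nutrient agar at 37 °C for 24 h. Fresh suspensions were standardized to 10^5 CFU per 100 µL and added to microdilution wells. Compounds were dissolved in DMSO with an initial concentration of 500 µg/mL. Ampicillin served as the positive control, with a DMSO-alone check. Growth was read visually and the MIC recorded.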

[5] = system: Staphylococcus aureus; test: Antimicrobial activity against Staphylococcus aureus NCIMB 9515 after 24 hrs by microdilution technique; summary of the method: as §2
[6] = system: Cladosporium cladosporioides; test: Antimicrobial activity against Cladosporium cladosporioides IMI 299104 after 10 days by microdilution technique; conditions: 240 h
Summary of the method: (§3)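 These plant-pathogenic Cladosporium strains were cultured on potato dextrose agar at 26 °C for 10 days. Suspensions were standardized to 10^4 CFU per 100 µL and tested by microdilution against compound dissolved in DMSO (initial 500 µg/mL). Plates were held at 26 °C for 10 days with daily visual growth checks, and the MIC was recorded. Controls were ketoconazole and DMSO alone.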

[7] = system: Bacillus subtilis; test: Antimicrobial activity against Bacillus subtilis NCTC 10073 after 24 hrs by microdilution technique; conditions: NCTC 10073, 24 h; summary of the method: as §2
[8] = system: Nannizzia gypsea; test: Antimicrobial activity against Microsporum gypseum NCPF 40 after 10 days by microdilution technique; conditions: 240 h; summary of the method: as §1
[9] = system: Escherichia coli; test: Antimicrobial activity against Escherichia coli NCTC 9002 after 24 hrs by microdilution technique; conditions: NCTC 9002, 24 h; summary of the method: as §2
[10] = system: Cladosporium herbarum; test: Antimicrobial activity against Cladosporium herbarum after 10 days by microdilution technique; conditions: 240 h; summary of the method: as §3
[11] = system: Epidermophyton floccosum; test: Antimicrobial activity against Epidermophyton floccosum after 10 days by microdilution technique; conditions: 240 h; summary of the method: as §1
[12] = system: Candida albicans; test: Antimicrobial activity against Candida albicans after 24 hrs by microdilution technique
Summary of the method: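 Yeast was cultured on Sabouraud's dextrose agar at 30 °C for 24 h. A fresh suspension was standardized to 10^4 CFU per 100 µL and added to microdilution wells holding compound in DMSO (initial 500 µg/mL). Plates were incubated at 30 °C for 24 h and checked visually for growth to give the MIC. Controls were ketoconazole and DMSO alone.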

COc1ccc2c(c1)N1C(=O)C[C@]34C=CCN5CC[C@@H]2[C@@H](CC3)[C@]514 [ISOSCHIZOGALINE]
MIC [1]: > 500 µg/mL | MIC [2]: > 500 µg/mL | MIC [3]: > 500 µg/mL | MIC [4]: > 500 µg/mL | MIC [5]: 125 µg/mL (≈ 388 µM) | MIC [6]: > 500 µg/mL | MIC [7]: 62.5 µg/mL (≈ 194 µM) | MIC [8]: > 500 µg/mL | MIC [9]: > 500 µg/mL | MIC [10]: > 500 µg/mL | MIC [11]: > 500 µg/mL | MIC [12]: > 500 µg/mL

CC1(C)S[C@@H]2[C@H](NC(=O)[C@H](N)c3ccccc3)C(=O)N2[C@H]1C(=O)O [AMPICILLIN]
MIC [4]: 25 µg/mL (≈ 71.5 µM) | MIC [5]: 12.5 µg/mL (≈ 35.8 µM) | MIC [7]: 12.5 µg/mL (≈ 35.8 µM) | MIC [9]: 20 µg/mL (≈ 57.2 µM)

O=C1[C@H](O)[C@]23C=CCN4CC=C5c6cc7c(cc6N1[C@@]5(CC2)[C@@H]43)OCO7
MIC [1]: < 3.9 µg/mL | MIC [2]: 3.9 µg/mL (≈ 11.1 µM) | MIC [3]: < 1.95 µg/mL | MIC [4]: > 500 µg/mL | MIC [5]: > 500 µg/mL | MIC [6]: 7.8 µg/mL (≈ 22.3 µM) | MIC [7]: > 500 µg/mL | MIC [8]: 1.95 µg/mL (≈ 5.57 µM) | MIC [9]: 250 µg/mL (≈ 714 µM) | MIC [10]: 15.6 µg/mL (≈ 44.5 µM) | MIC [11]: > 1.95 µg/mL | MIC [12]: 7.8 µg/mL (≈ 22.3 µM)

CC(=O)N1CCN(c2ccc(OCC3COC(Cn4ccnc4)(c4ccc(Cl)cc4Cl)O3)cc2)CC1 (stereo not drawn) [KETOCONAZOLE]
MIC [1]: 25 µg/mL (≈ 47 µM) | MIC [2]: 50 µg/mL (≈ 94.1 µM) | MIC [3]: 6.25 µg/mL (≈ 11.8 µM) | MIC [6]: 25 µg/mL (≈ 47 µM) | MIC [8]: 6.25 µg/mL (≈ 11.8 µM) | MIC [10]: 50 µg/mL (≈ 94.1 µM) | MIC [11]: 25 µg/mL (≈ 47 µM) | MIC [12]: 25 µg/mL (≈ 47 µM)

O=C1C[C@]23C=CCN4CC[C@H]5c6cc7c(cc6N1[C@@]5(CC2)[C@@H]43)OCO7 [SCHIZOZYGINE]
MIC [1]: > 500 µg/mL | MIC [2]: > 500 µg/mL | MIC [3]: > 500 µg/mL | MIC [4]: > 500 µg/mL | MIC [5]: > 500 µg/mL | MIC [6]: > 500 µg/mL | MIC [7]: > 500 µg/mL | MIC [8]: > 500 µg/mL | MIC [9]: > 500 µg/mL | MIC [10]: > 500 µg/mL | MIC [11]: > 500 µg/mL | MIC [12]: > 500 µg/mL
